Reference: ChEMBL document CHEMBL1132183 (J Med Chem, 1999)

Legend:
[1] = target: T1, 5-hydroxytryptamine receptor 1A (Homo sapiens, UniProt P08908); assay: Displacement of [3H]8-hydroxy-2-(di-n-propylamino)tetralin from human 5-hydroxytryptamine 1A receptor
T1 sequence (P08908 whole entry): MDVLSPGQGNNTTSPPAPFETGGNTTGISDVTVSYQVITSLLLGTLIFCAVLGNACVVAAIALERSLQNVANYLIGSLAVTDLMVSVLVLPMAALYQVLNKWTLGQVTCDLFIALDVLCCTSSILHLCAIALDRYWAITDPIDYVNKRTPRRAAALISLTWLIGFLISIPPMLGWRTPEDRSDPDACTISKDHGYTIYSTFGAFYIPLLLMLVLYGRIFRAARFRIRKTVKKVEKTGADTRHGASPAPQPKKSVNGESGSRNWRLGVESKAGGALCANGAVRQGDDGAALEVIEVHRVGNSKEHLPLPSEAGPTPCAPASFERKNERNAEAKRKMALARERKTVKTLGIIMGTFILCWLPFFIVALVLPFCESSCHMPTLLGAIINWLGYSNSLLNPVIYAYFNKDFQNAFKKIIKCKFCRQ
Outline: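 Membranes of HeLa cells stably transfected with human 5-HT1A (genomic clone G-21), in 50 mM Tris-HCl pH 7.4, 2.5 mM MgCl2, 10 μM pargiline. […] Nonspecific binding defined with 10 μM 5-HT. Filtration, scintillation counting. Ki by Cheng–Prusoff; 2–3 experiments in triplicate.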

[2] = target: T2, Adrenergic receptor alpha-2 (Rattus norvegicus, UniProt P22086+P19328+P22909); assay: Displacement of [3H]rauwolscine from rat brain Alpha-2 adrenergic receptor
T2 sequence (P22086 whole entry): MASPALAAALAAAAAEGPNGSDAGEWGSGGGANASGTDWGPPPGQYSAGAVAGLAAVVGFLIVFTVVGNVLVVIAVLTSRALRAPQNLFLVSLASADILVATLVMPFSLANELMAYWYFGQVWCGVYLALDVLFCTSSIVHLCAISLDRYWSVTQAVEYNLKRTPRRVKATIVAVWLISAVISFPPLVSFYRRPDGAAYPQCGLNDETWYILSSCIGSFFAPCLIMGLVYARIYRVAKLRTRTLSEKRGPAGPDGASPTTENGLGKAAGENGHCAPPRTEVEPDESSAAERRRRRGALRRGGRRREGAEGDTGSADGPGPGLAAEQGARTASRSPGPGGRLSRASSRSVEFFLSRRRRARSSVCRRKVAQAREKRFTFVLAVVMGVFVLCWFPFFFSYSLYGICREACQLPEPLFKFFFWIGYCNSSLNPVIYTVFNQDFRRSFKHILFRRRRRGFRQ
T2 sequence (P19328 whole entry): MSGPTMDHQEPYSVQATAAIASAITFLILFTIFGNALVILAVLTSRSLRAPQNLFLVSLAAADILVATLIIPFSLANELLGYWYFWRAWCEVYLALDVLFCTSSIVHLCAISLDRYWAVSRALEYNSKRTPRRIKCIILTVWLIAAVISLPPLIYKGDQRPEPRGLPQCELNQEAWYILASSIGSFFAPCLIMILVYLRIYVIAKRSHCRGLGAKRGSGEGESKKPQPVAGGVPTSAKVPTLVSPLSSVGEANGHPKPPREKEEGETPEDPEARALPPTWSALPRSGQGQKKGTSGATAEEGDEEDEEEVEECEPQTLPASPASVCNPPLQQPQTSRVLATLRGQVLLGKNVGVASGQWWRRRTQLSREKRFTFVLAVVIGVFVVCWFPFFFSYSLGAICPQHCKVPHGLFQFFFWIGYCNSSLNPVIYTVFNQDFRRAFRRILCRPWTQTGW
T2 sequence (P22909 whole entry): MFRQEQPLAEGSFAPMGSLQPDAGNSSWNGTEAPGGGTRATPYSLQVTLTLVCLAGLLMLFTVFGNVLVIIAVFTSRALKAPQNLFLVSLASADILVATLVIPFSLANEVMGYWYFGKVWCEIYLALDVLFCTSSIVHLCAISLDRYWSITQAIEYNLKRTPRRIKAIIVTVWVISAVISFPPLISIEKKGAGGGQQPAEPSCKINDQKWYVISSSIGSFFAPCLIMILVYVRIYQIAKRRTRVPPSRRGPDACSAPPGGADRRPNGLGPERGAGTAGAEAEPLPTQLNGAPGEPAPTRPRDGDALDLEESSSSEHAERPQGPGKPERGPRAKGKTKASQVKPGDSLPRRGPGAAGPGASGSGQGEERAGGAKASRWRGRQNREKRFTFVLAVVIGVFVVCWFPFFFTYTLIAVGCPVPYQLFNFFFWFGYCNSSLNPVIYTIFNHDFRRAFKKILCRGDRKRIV
Outline: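 Rat cerebral cortex membranes (male Sprague–Dawley) were washed in Tris-HCl pH 7.4 and resuspended with 10 μM pargiline and 0.1% ascorbic acid. They were incubated 30 min at 25 °C with 0.5–1.5 nM [3H]rauwolscine. Nonspecific binding was taken with 10 μM phentolamine. Filtration and scintillation counting followed, and Ki was obtained by Cheng–Prusoff.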

[3] = target: T3, Alpha-1D adrenergic receptor (Homo sapiens, UniProt P25100); assay: Displacement of [3H]prazosin from human cloned Alpha-1D adrenergic receptor
T3 sequence (P25100 whole entry): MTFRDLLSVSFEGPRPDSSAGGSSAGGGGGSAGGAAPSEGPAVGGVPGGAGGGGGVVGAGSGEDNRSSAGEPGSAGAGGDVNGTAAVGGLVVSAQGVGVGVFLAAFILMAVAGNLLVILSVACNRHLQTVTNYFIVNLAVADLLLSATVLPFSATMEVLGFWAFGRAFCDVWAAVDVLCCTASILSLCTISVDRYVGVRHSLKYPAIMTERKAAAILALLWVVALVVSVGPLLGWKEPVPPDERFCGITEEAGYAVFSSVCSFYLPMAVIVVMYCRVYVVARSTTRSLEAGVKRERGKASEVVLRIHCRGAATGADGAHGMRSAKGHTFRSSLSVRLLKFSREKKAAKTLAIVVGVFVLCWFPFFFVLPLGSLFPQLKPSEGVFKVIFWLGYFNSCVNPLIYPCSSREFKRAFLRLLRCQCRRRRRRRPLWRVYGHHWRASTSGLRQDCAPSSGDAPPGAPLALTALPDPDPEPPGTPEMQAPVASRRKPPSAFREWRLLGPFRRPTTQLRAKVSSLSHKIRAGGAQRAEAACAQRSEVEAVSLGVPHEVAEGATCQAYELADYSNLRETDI
Outline: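 CHO cells stably transfected with each human α1 subtype; 30 μg membrane protein in 50 mM Tris-HCl pH 7.4 with 0.1–0.4 nM [3H]prazosin, 30 min at 25 °C. Competitors 1 pM–10 μM. Nonspecific binding defined with 10 μM phentolamine. Filtration, scintillation counting. Ki by Cheng–Prusoff; 2–3 experiments in triplicate.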

SMILES	Ki [1] [nM]	Log Ki [2]	Ki [3] [nM]
O[C@@H]1[C@H](NC[C@@H]2COc3ccccc3O2)CC[C@H]1Oc1ccccc1	22.4	-6.27	16.2
O[C@@H]1[C@H](NC[C@H]2COc3ccccc3O2)CC[C@H]1Oc1ccccc1	5.5	-6.05	–
O[C@H]1[C@@H](NC[C@H]2COc3ccccc3O2)CC[C@@H]1Oc1ccccc1	0.832	-6.23	200
O[C@H]1[C@@H](NC[C@@H]2COc3ccccc3O2)CC[C@@H]1Oc1ccccc1	3.72	-6.21	933
